# Results from different studies.
# ABL1 E255K phosphorylated: Tyrosine-protein kinase ABL1, phosphorylated (ABL1, Homo sapiens, UniProt P00519, E255K)
# ABL1: Tyrosine-protein kinase ABL1 (ABL1, Homo sapiens, UniProt P00519)
# ABL1 F317I non-phosphorylated: Tyrosine-protein kinase ABL1, non-phosphorylated (ABL1, Homo sapiens, UniProt P00519, F317I)
target,assay,setting,measurement,value,Compound
ABL1 E255K phosphorylated,"binding, competition with immobilised ligand",1 µM,remaining binding,77%,C[C@H]1CC[C@H](n2c3cnccc3c3cnc(Nc4ccc5c(n4)CCN(C(=O)CO)C5)nc32)CC1
ABL1,"enzyme activity, inhibitor",100 pM,inhibition,> 50%,[2H]c1cc(C)c(NC(=O)c2cnc(Nc3cc(N4CCCCC4)nc(C)n3)s2)c(Cl)c1
ABL1 E255K phosphorylated,"cell-free assay, competition with immobilised ligand",25 µM,remaining binding,92%,N#Cc1ccc(NC(=O)Nc2ccccc2)cc1
"Tyrosine-protein kinase ABL1, phosphorylated (ABL1, Homo sapiens, UniProt P00519)",binding,0.1 µM,remaining binding,27%,C1=C/COCc2cc(ccc2OCCN2CCCC2)Nc2nccc(n2)-c2cccc(c2)COC/1
ABL1 F317I non-phosphorylated,"enzyme activity, inhibitor",1 µM,inhibition,0%,CO[C@@H]1[C@H](N(C)C(=O)c2ccccc2)C[C@H]2O[C@]1(C)n1c3ccccc3c3c4c(c5c6ccccc6n2c5c31)C(=O)NC4
"Tyrosine-protein kinase ABL1, non-phosphorylated (ABL1, Homo sapiens, UniProt P00519)","binding, competition with immobilised ligand",0.5 µM,remaining binding,85%,CCCCC(=O)Nc1ccc(-c2ccc3ncn(CCC)c(=O)c3c2)cn1
"Tyrosine-protein kinase ABL1 (ABL1, Homo sapiens, UniProt P00519, F317L)",binding,1 µM,remaining binding,84%,COc1ccc2[nH]c3c4[nH]c5ccc(OC)cc5c4c4c(c3c2c1)C(=O)NC4=O
ABL1 F317I non-phosphorylated,"enzyme activity, inhibitor",1 µM,inhibition,25%,CC#CC(=O)N1CCC[C@H]1c1nc(-c2ccc(C(=O)Nc3ccccn3)cc2)c2c(N)nccn12
ABL1 E255K phosphorylated,"binding, competition with immobilised ligand",1 µM,remaining binding,38%,CN1CCN(C(=O)c2ccc(NC(=O)Nc3ccc(N(C)c4ccnc(Nc5ccc(CS(C)(=O)=O)cc5)n4)cc3)cc2)CC1
ABL1,binding,1 µM,remaining binding,102%,COc1ccc2oc(-c3ccc4nc(N)oc4c3)c/c(=N\c3ccccc3NC(=O)CCN)c2c1
"Tyrosine-protein kinase ABL1, phosphorylated (ABL1, Homo sapiens, UniProt P00519, M351T)","enzyme activity, inhibitor",1 µM,inhibition,0%,C=CC(=O)N1CCC([C@@H]2CCNc3c(C(N)=O)c(-c4ccc(Oc5ccccc5)cc4)nn32)CC1
"Tyrosine-protein kinase ABL1 (ABL1, Homo sapiens, UniProt P00519, M351T)",binding,1 µM,remaining binding,100%,Cc1ccc(NC(=O)c2ccnc(C(F)(F)F)c2)cc1-c1cc(OCCO)nc(N2CCOCC2)c1
